Records with an inconclusive call do not appear.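 How the source made its calls, unless noted: active means RAM network inhibition above 8.4% in each of two replicates, 3 SD over the compound average; inconclusive means above 8.4% inhibition in only one replicate; inactive means 8.4% inhibition or less in each replicate.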
Legend:
[1] = S. cerevisiae growth inhibition in permissive medium (OD615), pilot counter-assay for S. cerevisiae lifespan shortening project, permissive growth control (AID 705;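 active means growth inhibition above 25% in both replicates, a cutoff set 3 SD above the mean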); conditions: OD615, 24 h, at 10 µM, stronger effect = higher value
In short: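 System: S. cerevisiae with engineered DeaD lifespan system. Medium: SC raffinose/galactose permissive medium. Doses: single compound dose of 10 µM, 0.25% DMSO final. Schedule: 24 h exposure, 30 °C. Measured by: OD615 turbidity read. Read-out: growth inhibition.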

[2] = S. cerevisiae growth inhibition in restrictive medium, OD615, pilot screen, restrictive growth control, yeast lifespan reduction project (AID 706;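 active means growth inhibition above a set limit, 3 SD over mean compound inhibition, in both replicates, cut at about 43% in these data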;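 further: modified DeaD lifespan yeast strain shifted to restrictive glucose medium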); conditions: OD615, 48 h, at 10 µM, stronger effect = higher value
In short: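 Assay system – genetically modified Saccharomyces cerevisiae, DeaD replicative lifespan assay strain · Medium – CSMM-D glucose medium · Doses – 10 µM compound, 0.25% DMSO · Times – 4 h pre-incubation, 48 h exposure at 30 °C · Signal – optical density at 615 nm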

[3] = doxorubicin toxicity protection in MRP-1 cells – H69AR cells, CellTiter-Glo, duplicate, MRP-1 activator project, pilot screen (AID 807;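 active means viability increase at or above a cutoff of the median across tested compounds plus 3 SD, cut at about 8.5% in these data, passing the limit was not always enough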;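 further: compound pretreatment 18-22 h then 72 h combined with doxorubicin; 0% = doxorubicin alone and 100% = vehicle without doxorubicin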); conditions: H69AR viability with doxorubicin, CellTiter-Glo luminescence; at 10 µM; stronger effect = higher value
[4] = viability of HCT116 without oncogenic beta-catenin – human colon tumor cells, pilot screen (AID 823;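 active means cell viability at or below a set limit in both duplicate runs, the limit being the all-compound median minus 4 SD, cut at about 23% in these data, passing the limit was not always enough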;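 further: 0% = wells killed by 20 µM Hyamine and 100% = untreated DMSO cell wells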); conditions: HCT116 beta-catenin knockout viability, CellTiter-Glo, 60 h; at 10 µM; stronger effect = lower value
[5] = viability of PTEN-null HCT116 cells – cell-based, HCT116 clonal line, CellTiter-Glo, pilot screen (AID 824;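 active means viability at or below 27.92% in each of two runs, the all-compound median minus 4 SD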;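 further: 0% = 20 µM Hyamine control and 100% = vehicle cell control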); conditions: HCT116 PTEN-deleted viability, 60 h, at 10 µM, stronger effect = lower value
[6] = RAM pathway blockade in budding yeast – dse1pr::URA3 reporter, 5-FOA selection, pilot screen (AID 869;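 active means inhibition over a set limit, the all-compound mean plus 3 SD, in both replicate runs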;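 further: 0% = DMSO wells with no growth and 100% = 10 µM 1-NA-PP1 with full growth; RAM network block rescues cells from 5-FOA so hits raise OD615 growth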); conditions: S. cerevisiae dse1pr::URA3 5-FOA growth, OD615, 2 d; at 10 µM; stronger effect = higher value; strain carries analog-sensitive mutant Cbk1 kinase
[7] = RAM signaling pathway blockade in yeast – S. cerevisiae, Pdr1DBD-CYC8 efflux-inhibited sensitized strain, primary screen (AID 1298);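 further: 0% = DMSO untreated cells without growth and 100% = 10 µM 1-NA-PP1 full growth; higher means more yeast growth rescued from 5-FOA killing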; conditions: S. cerevisiae cbk1-as DSE1-URA3 strain, 5-FOA growth OD615, 2 d; at 50 µM; stronger effect = higher value

CN(c1ccc(C(=O)O)cc1)S(=O)(=O)c1ccccc1
inactive: growth inhibition [1] 0.21% | growth inhibition [2] 5.12% | viability increase [3] -1.24% | viability [4] 99.5% | viability [5] 92.5% | inhibition [6] 1.14% | RAM network inhibition [7] 1.5%

COc1ccc(CCNC(=O)CCn2c(=O)oc3ccccc32)cc1OC
inactive: growth inhibition [1] -6.99% | growth inhibition [2] -12.8% | viability increase [3] -0.1% | viability [4] 105% | viability [5] 97.9% | inhibition [6] 1.47% | RAM network inhibition [7] 1.61%

Cc1ccc(-c2nc(CS(=O)(=O)CC(=O)NC3CCCCC3C)c(C)o2)cc1 (configuration not stated)
inactive: growth inhibition [1] -15.3% | growth inhibition [2] -32.8% | viability increase [3] -0.44% | viability [4] 93% | viability [5] 87.4% | inhibition [6] 1.73% | RAM network inhibition [7] 7.21%

Nc1nonc1C(=O)NCCc1ccccc1
inactive: growth inhibition [1] -6.66% | growth inhibition [2] 6.3% | viability increase [3] -0.05% | viability [4] 116% | viability [5] 99.6% | inhibition [6] 0.71% | RAM network inhibition [7] -0.76%

CCN(CC)C(=O)c1cc2sc3ccccc3c2s1
inactive: growth inhibition [1] -11.5% | growth inhibition [2] -2.27% | viability increase [3] 0.41% | viability [4] 88.1% | viability [5] 95% | inhibition [6] -0.05% | RAM network inhibition [7] 3.43%

CCOc1ccc(S(=O)(=O)N(CC(=O)O)c2ccccc2)cc1
inactive: growth inhibition [1] -1.83% | growth inhibition [2] -7.26% | viability increase [3] -2.11% | viability [4] 102% | viability [5] 93.6% | inhibition [6] 1.07% | RAM network inhibition [7] 2.61%

CCCC(=O)N1CC(=O)Nc2ccc(F)cc2C1c1ccccc1 (configuration not stated)
inactive: growth inhibition [1] -5.99% | growth inhibition [2] -15.7% | viability increase [3] -1.01% | viability [4] 111% | viability [5] 92.6% | inhibition [6] 3.18% | RAM network inhibition [7] 3.75%

CCCCn1c(CN2CCOCC2)nc2c1c(=O)n(C)c(=O)n2C
inactive: growth inhibition [1] -1.51% | growth inhibition [2] -7.03% | viability increase [3] -1.72% | viability [4] 93.8% | viability [5] 89.6% | inhibition [6] 0.375% | RAM network inhibition [7] 2.4%

COc1ccc(-c2nc(C#N)c(NC(C)C)o2)cc1
inactive: growth inhibition [1] -4.08% | growth inhibition [2] -2.25% | viability increase [3] -0.02% | viability [4] 90.4% | viability [5] 93.8% | inhibition [6] 2.67% | RAM network inhibition [7] 3.99%

N#Cc1c2n(c3c(-c4ccccc4)ncnc13)CCC2
inactive: growth inhibition [1] -12.9% | growth inhibition [2] -11.2% | viability increase [3] -2.25% | viability [4] 104% | viability [5] 98.7% | inhibition [6] 2.73% | RAM network inhibition [7] 3.93%

CN(C)c1nc(N)nc(-c2ccco2)n1
inactive: growth inhibition [1] 3.19% | growth inhibition [2] 14.2% | viability increase [3] 0.01% | viability [4] 93.7% | viability [5] 103% | inhibition [6] 0.535% | RAM network inhibition [7] 0.21%

CN(CC(=O)N1CCc2ccccc21)S(=O)(=O)c1cccc2cccnc12
inactive: growth inhibition [1] -0.355% | growth inhibition [2] -2.55% | viability increase [3] -3.47% | viability [4] 93.9% | viability [5] 90.8% | inhibition [6] 1.47% | RAM network inhibition [7] 8.8%

COc1ccc(-c2nc(=S)[nH][nH]2)cc1
inactive: growth inhibition [1] -5.89% | growth inhibition [2] -17% | viability increase [3] -1.62% | viability [4] 99% | viability [5] 89% | inhibition [6] 1.53% | RAM network inhibition [7] 5.26%

O=C(CCCSc1nc2sc3c(c2c(=O)[nH]1)CCC3)NCCCO
inactive: growth inhibition [1] -8.91% | growth inhibition [2] 6.12% | viability increase [3] 0.57% | viability [4] 102% | viability [5] 99.8% | inhibition [6] 0.14% | RAM network inhibition [7] 1.44%

Cc1c(NC(=O)C2CCCN2S(=O)(=O)c2ccccc2)c(=O)n(-c2ccccc2)n1C (configuration not stated)
inactive: growth inhibition [1] -8.82% | growth inhibition [2] -10.2% | viability increase [3] -1% | viability [4] 97.3% | viability [5] 107% | inhibition [6] 2.12% | RAM network inhibition [7] 0.05%

COc1ccc(Cl)cc1NC(=O)C1CCCO1 (configuration not stated)
inactive: growth inhibition [1] 0.985% | growth inhibition [2] -9.53% | viability increase [3] -2.12% | viability [4] 98.9% | viability [5] 94.7% | inhibition [6] 1.42% | RAM network inhibition [7] 2.75%

CC1CCCC(C)N1CCCNC(=O)Cn1cc2c(n1)CCCC2 (configuration not stated)
inactive: growth inhibition [1] 9.32% | growth inhibition [2] 6.46% | viability increase [3] -1.41% | viability [4] 95.7% | viability [5] 92.5% | inhibition [6] -0.06% | RAM network inhibition [7] 6.61%

Cc1oc(-c2ccccc2F)nc1CS(=O)CC(=O)NCc1cccs1 (configuration not stated)
inactive: growth inhibition [1] -2.83% | growth inhibition [2] 26% | viability increase [3] -2.27% | viability [4] 99.7% | viability [5] 93.4% | inhibition [6] 1.64% | RAM network inhibition [7] 8.65%

CCCCC(=O)Nc1ccc2c(c1)C(=O)NC2=O
inactive: growth inhibition [1] -2.94% | growth inhibition [2] -3.99% | viability increase [3] 0.07% | viability [4] 101% | viability [5] 94.5% | inhibition [6] 2.62% | RAM network inhibition [7] 2.45%

Cc1cc2oc3c(c(=O)c2cc1C)C(c1ccc(C(C)C)cc1)N(CCCN1CCOCC1)C3=O (configuration not stated)
inactive: growth inhibition [1] -7.04% | growth inhibition [2] -2.79% | viability increase [3] -3.45% | viability [4] 95.8% | viability [5] 86.5% | inhibition [6] 1.31% | RAM network inhibition [7] 4.42%

O=C(COc1ccc(S(=O)(=O)NC2CCCCC2)cc1)Nc1ccc2c(c1)OCCO2
inactive: growth inhibition [1] -2.47% | growth inhibition [2] 4.23% | viability increase [3] -2.05% | viability [4] 84% | viability [5] 70.8% | inhibition [6] 2.25% | RAM network inhibition [7] 5.01%

CC(=O)NCC(=O)NC1(C(=O)NC2CCCC2)CCCCC1
inactive: growth inhibition [1] -1.73% | growth inhibition [2] -24.5% | viability increase [3] -0.35% | viability [4] 97.8% | viability [5] 99.6% | inhibition [6] 4.11% | RAM network inhibition [7] 2.03%

CCOC(=O)NC(C(F)(F)F)(C(F)(F)F)P(=O)(c1ccccc1)c1ccccc1
inactive: growth inhibition [1] -6.98% | growth inhibition [2] 4.49% | viability increase [3] -0.51% | viability [4] 95% | viability [5] 91.7% | inhibition [6] 0.93% | RAM network inhibition [7] 4.13%

N#CC1=C(SCc2ccccc2)NC(=O)CC1c1ccc(O)cc1 (configuration not stated)
inactive: growth inhibition [1] -12.2% | growth inhibition [2] -15.2% | viability increase [3] -2.66% | viability [4] 98.2% | viability [5] 96.6% | inhibition [6] 0.67% | RAM network inhibition [7] 1.25%

CCOC(=O)c1cc2c(n(-c3ccc(C)cc3)c1=O)CCCC2=O
inactive: growth inhibition [1] -9.02% | growth inhibition [2] -16.6% | viability increase [3] -3.28% | viability [4] 99.3% | viability [5] 94.8% | inhibition [6] 0.59% | RAM network inhibition [7] 2.29%

Cc1ccnc(SCC(=O)O)n1
inactive: growth inhibition [1] -0.18% | growth inhibition [2] -10.8% | viability increase [3] -1.15% | viability [4] 101% | viability [5] 101% | inhibition [6] 1.29% | RAM network inhibition [7] 1.08%

Cn1c(C(=O)N2CCN(c3ccccc3F)CC2)cc2c(=O)n(C)c3ccccc3c21
inactive: growth inhibition [1] -2.8% | growth inhibition [2] -4.68% | viability increase [3] -2.61% | viability [4] 100% | viability [5] 98.6% | inhibition [6] 2.54% | RAM network inhibition [7] 1.59%

Nc1nc2c(c3c1c(=O)oc1ccccc13)CCCCC2
inactive: growth inhibition [1] -4.79% | growth inhibition [2] 5.31% | viability increase [3] -2.59% | viability [4] 94.9% | viability [5] 96.2% | inhibition [6] 2.28% | RAM network inhibition [7] 2.05%

COc1ccc(OC)c2c(C)cc(NCCN3CCOCC3)nc12
inactive: growth inhibition [1] -14.7% | growth inhibition [2] -2.92% | viability increase [3] -4.52% | viability [4] 81.5% | viability [5] 84.9% | inhibition [6] 1.78% | RAM network inhibition [7] 2.55%

CC1CC(C)CN(C(=O)c2cn(C)c3ccc(S(=O)(=O)N(C)C)cc3c2=O)C1 (configuration not stated)
inactive: growth inhibition [1] -4.13% | growth inhibition [2] 14.5% | viability increase [3] -0.59% | viability [4] 114% | viability [5] 104% | inhibition [6] 2.47% | RAM network inhibition [7] 2.05%

Cn1c(=O)oc2cc(S(=O)(=O)NCc3ccccn3)ccc21
inactive: growth inhibition [1] -20.9% | growth inhibition [2] -20.2% | viability increase [3] 0.44% | viability [4] 96.5% | viability [5] 101% | inhibition [6] 3.3% | RAM network inhibition [7] 4.32%

CC1(C)C(c2ccc(Cl)cc2)=[N+]([O-])C2(CCCC/C2=N\O)N1O (configuration not stated)
inactive: growth inhibition [1] -15.4% | growth inhibition [2] -4.64% | viability increase [3] 1.21% | viability [4] 96.5% | viability [5] 94.2% | inhibition [6] 0.555% | RAM network inhibition [7] 6.93%

O=C(O)C1CCCN1S(=O)(=O)c1ccc(Cl)c(Cl)c1 (configuration not stated)
inactive: growth inhibition [1] -5.33% | growth inhibition [2] -3.77% | viability increase [3] -1.74% | viability [4] 98.6% | viability [5] 106% | inhibition [6] -0.11% | RAM network inhibition [7] 1.89%

Cc1ccc(-c2nc(CS(=O)(=O)CC(=O)NCCCN3CCN(C)CC3)c(C)o2)cc1
inactive: growth inhibition [1] -9.1% | growth inhibition [2] -15.2% | viability increase [3] 0.53% | viability [4] 89.4% | viability [5] 94.7% | inhibition [6] 1.34% | RAM network inhibition [7] -0.16%

COc1ccc(N2CCCCn3c2nc2c3c(=O)[nH]c(=O)n2C)cc1
inactive: growth inhibition [1] -18.4% | growth inhibition [2] -15.6% | viability increase [3] -2.97% | viability [4] 90.3% | viability [5] 90.9% | inhibition [6] 1.88% | RAM network inhibition [7] 2.42%

Cc1nc(CNS(=O)(=O)c2ccc3ccccc3c2)cs1
inactive: growth inhibition [1] -0.84% | growth inhibition [2] 3.39% | viability increase [3] -1.37% | viability [4] 97.8% | viability [5] 87.9% | inhibition [6] 2.13% | RAM network inhibition [7] 0%

From PubChem BioAssay
